Key:
Type in all cases: functional
HOP-92 = assay: Cytotoxicity against human HOP92 cells assessed as growth inhibition at 10 uM after 48 hrs by sulphorhodamine B assay; details: HOP-92, 48 h, read-out: GI
In short: (§1)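 NCI-60 one-dose screen per the NCI Drug Evaluation Branch protocol. Cells given a single 10 µM concentration with 48 h continuous exposure. Growth estimated by sulphorhodamine B protein assay. Result expressed as percentage growth inhibition relative to untreated growth.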

NCI-H23 = assay: Cytotoxicity against human NCI-H23 cells assessed as growth inhibition at 10 uM after 48 hrs by sulphorhodamine B assay; details: NCI-H23, 48 h, read-out: GI; in short: as §1
[1] = Cytotoxicity against human EKVX cells assessed as growth inhibition at 10 uM after 48 hrs by sulphorhodamine B assay; details: read-out: GI; in short: as §1
A549 = assay: Cytotoxicity against human A549 cells assessed as growth inhibition at 10 uM after 48 hrs by sulphorhodamine B assay; details: A549, 48 h, read-out: GI; in short: as §1
NCI/ADR-RES = assay: Cytotoxicity against human NCI/ADR-RES cells assessed as growth inhibition at 10 uM after 48 hrs by sulphorhodamine B assay; details: read-out: GI; in short: as §1
SNB-75 = assay: Cytotoxicity against human SNB75 cells assessed as growth inhibition at 10 uM after 48 hrs by sulphorhodamine B assay; details: SNB-75, 48 h, read-out: GI; in short: as §1
U-251 = assay: Cytotoxicity against human U251 cells assessed as growth inhibition at 10 uM after 48 hrs by sulphorhodamine B assay; details: U-251, 48 h, read-out: GI; in short: as §1
SNB-19 = assay: Cytotoxicity against human SNB19 cells assessed as growth inhibition at 10 uM after 48 hrs by sulphorhodamine B assay; details: SNB-19, 48 h, read-out: GI; in short: as §1
SF-295 = assay: Cytotoxicity against human SF295 cells assessed as growth inhibition at 10 uM after 48 hrs by sulphorhodamine B assay; details: SF-295, 48 h, read-out: GI; in short: as §1
DU-145 = assay: Cytotoxicity against human DU145 cells assessed as growth inhibition at 10 uM after 48 hrs by sulphorhodamine B assay; details: DU-145, 48 h, read-out: GI; in short: as §1
SF-268 = assay: Cytotoxicity against human SF268 cells assessed as growth inhibition at 10 uM after 48 hrs by sulphorhodamine B assay; details: SF-268, 48 h, read-out: GI; in short: as §1
PC-3 = assay: Cytotoxicity against human PC3 cells assessed as growth inhibition at 10 uM after 48 hrs by sulphorhodamine B assay; details: PC-3, 48 h, read-out: GI; in short: as §1
UACC-62 = assay: Cytotoxicity against human UACC62 cells assessed as growth inhibition at 10 uM after 48 hrs by sulphorhodamine B assay; details: UACC-62, 48 h, read-out: GI; in short: as §1
SK-MEL-2 = assay: Cytotoxicity against human SK-MEL-2 cells assessed as growth inhibition at 10 uM after 48 hrs by sulphorhodamine B assay; details: SK-MEL-2, 48 h, read-out: GI; in short: as §1
SK-MEL-5 = assay: Cytotoxicity against human SK-MEL-5 cells assessed as growth inhibition at 10 uM after 48 hrs by sulphorhodamine B assay; details: SK-MEL-5, 48 h, read-out: GI; in short: as §1
M14 = assay: Cytotoxicity against human M14 cells assessed as growth inhibition at 10 uM after 48 hrs by sulphorhodamine B assay; details: M14, 48 h, read-out: GI; in short: as §1
LOX IMVI = assay: Cytotoxicity against human LOXIMVI cells assessed as growth inhibition at 10 uM after 48 hrs by sulphorhodamine B assay; details: read-out: GI; in short: as §1
UO-31 = assay: Cytotoxicity against human UO31 cells assessed as growth inhibition at 10 uM after 48 hrs by sulphorhodamine B assay; details: UO-31, 48 h, read-out: GI; in short: as §1
CAKI-1 = assay: Cytotoxicity against human Caki1 cells assessed as growth inhibition at 10 uM after 48 hrs by sulphorhodamine B assay; details: CAKI-1, 48 h, read-out: GI; in short: as §1
RXF 393 = assay: Cytotoxicity against human RXF393 cells assessed as growth inhibition at 10 uM after 48 hrs by sulphorhodamine B assay; details: RXF 393, 48 h, read-out: GI; in short: as §1
ACHN = assay: Cytotoxicity against human ACHN cells assessed as growth inhibition at 10 uM after 48 hrs by sulphorhodamine B assay; details: read-out: GI; in short: as §1
SR = assay: Cytotoxicity against human SR cells assessed as growth inhibition at 10 uM after 48 hrs by sulphorhodamine B assay; details: read-out: GI; in short: as §1
A498 = assay: Cytotoxicity against human A498 cells assessed as growth inhibition at 10 uM after 48 hrs by sulphorhodamine B assay; details: A498, 48 h, read-out: GI; in short: as §1
RPMI-8226 = assay: Cytotoxicity against human RPMI8226 cells assessed as growth inhibition at 10 uM after 48 hrs by sulphorhodamine B assay; details: RPMI-8226, 48 h, read-out: GI; in short: as §1
MOLT-4 = assay: Cytotoxicity against human MOLT4 cells assessed as growth inhibition at 10 uM after 48 hrs by sulphorhodamine B assay; details: MOLT-4, 48 h, read-out: GI; in short: as §1
K562 = assay: Cytotoxicity against human K562 cells assessed as growth inhibition at 10 uM after 48 hrs by sulphorhodamine B assay; details: K562, 48 h, read-out: GI; in short: as §1
HL-60(TB) = assay: Cytotoxicity against human HL-60(TB) cells assessed as growth inhibition at 10 uM after 48 hrs by sulphorhodamine B assay; details: HL-60, 48 h, read-out: GI
In short: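 NCI-60 one-dose primary screen run to the Drug Evaluation Branch protocol. Cells are exposed to a single 10 µM concentration for 48 h continuously, and growth is read by SRB protein assay. Data are reported as percent growth of treated cells, expressed as % growth inhibition.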

SK-OV-3 = assay: Cytotoxicity against human SKOV3 cells assessed as growth inhibition at 10 uM after 48 hrs by sulphorhodamine B assay; details: SK-OV-3, 48 h, read-out: GI; in short: as §1
CCRF-CEM = assay: Cytotoxicity against human CCRF-CEM cells assessed as growth inhibition at 10 uM after 48 hrs by sulphorhodamine B assay; details: read-out: GI; in short: as §1
OVCAR-5 = assay: Cytotoxicity against human OVCAR5 cells assessed as growth inhibition at 10 uM after 48 hrs by sulphorhodamine B assay; details: OVCAR-5, 48 h, read-out: GI; in short: as §1
OVCAR-4 = assay: Cytotoxicity against human OVCAR4 cells assessed as growth inhibition at 10 uM after 48 hrs by sulphorhodamine B assay; details: OVCAR-4, 48 h, read-out: GI; in short: as §1
IGROV-1 = assay: Cytotoxicity against human IGROV1 cells assessed as growth inhibition at 10 uM after 48 hrs by sulphorhodamine B assay; details: IGROV-1, 48 h, read-out: GI; in short: as §1
T47D = assay: Cytotoxicity against human T47D cells assessed as growth inhibition at 10 uM after 48 hrs by sulphorhodamine B assay; details: read-out: GI; in short: as §1
Hs-578T = assay: Cytotoxicity against human Hs578T cells assessed as growth inhibition at 10 uM after 48 hrs by sulphorhodamine B assay; details: read-out: GI; in short: as §1
NCI-H522 = assay: Cytotoxicity against human NCI-H522 cells assessed as growth inhibition at 10 uM after 48 hrs by sulphorhodamine B assay; details: NCI-H522, 48 h, read-out: GI; in short: as §1
HT-29 = assay: Cytotoxicity against human HT-29 cells assessed as growth inhibition at 10 uM after 48 hrs by sulphorhodamine B assay; details: HT-29, 48 h, read-out: GI; in short: as §1
MCF7 = assay: Cytotoxicity against human MCF7 cells assessed as growth inhibition at 10 uM after 48 hrs by sulphorhodamine B assay; details: MCF7, 48 h, read-out: GI; in short: as §1
MDA-MB-435 = assay: Cytotoxicity against human MDA-MB-435 cells assessed as growth inhibition at 10 uM after 48 hrs by sulphorhodamine B assay; details: MDA-MB-435, 48 h, read-out: GI; in short: as §1
HCT-15 = assay: Cytotoxicity against human HCT15 cells assessed as growth inhibition at 10 uM after 48 hrs by sulphorhodamine B assay; details: HCT-15, 48 h, read-out: GI; in short: as §1
MDA-MB-468 = assay: Cytotoxicity against human MDA-MB-468 cells assessed as growth inhibition at 10 uM after 48 hrs by sulphorhodamine B assay; details: MDA-MB-468, 48 h, read-out: GI; in short: as §1
HCT-116 = assay: Cytotoxicity against human HCT116 cells assessed as growth inhibition at 10 uM after 48 hrs by sulphorhodamine B assay; details: HCT-116, 48 h, read-out: GI; in short: as §1

SMILES: COc1ccc(-c2c(C#N)c(N)nc3c2CCCC3C)cc1 (configuration not stated)
- inhibition of growth at 10 µM (HOP-92): 20%
- inhibition of growth at 10 µM (NCI-H23): 11%
- inhibition of growth at 10 µM [1]: < 10%
- inhibition of growth at 10 µM (A549): 15.7%
- inhibition of growth at 10 µM (NCI/ADR-RES): 24.1%
- inhibition of growth at 10 µM (SNB-75): 25.3%
- inhibition of growth at 10 µM (U-251): 20%
- inhibition of growth at 10 µM (SNB-19): 11%
- inhibition of growth at 10 µM (SF-295): < 10%
- inhibition of growth at 10 µM (DU-145): < 10%
- inhibition of growth at 10 µM (SF-268): < 10%
- inhibition of growth at 10 µM (PC-3): 16.2%
- inhibition of growth at 10 µM (UACC-62): 20%
- inhibition of growth at 10 µM (SK-MEL-2): < 10%
- inhibition of growth at 10 µM (SK-MEL-5): 14.5%
- inhibition of growth at 10 µM (M14): < 10%
- inhibition of growth at 10 µM (LOX IMVI): 12.3%
- inhibition of growth at 10 µM (UO-31): < 10%
- inhibition of growth at 10 µM (CAKI-1): < 10%
- inhibition of growth at 10 µM (RXF 393): 11.1%
- inhibition of growth at 10 µM (ACHN): < 10%
- inhibition of growth at 10 µM (SR): 36.6%
- inhibition of growth at 10 µM (A498): < 10%
- inhibition of growth at 10 µM (RPMI-8226): 34.1%
- inhibition of growth at 10 µM (MOLT-4): 21.3%
- inhibition of growth at 10 µM (K562): 28.4%
- inhibition of growth at 10 µM (HL-60(TB)): 11.7%
- inhibition of growth at 10 µM (SK-OV-3): < 10%
- inhibition of growth at 10 µM (CCRF-CEM): 16.3%
- inhibition of growth at 10 µM (OVCAR-5): < 10%
- inhibition of growth at 10 µM (OVCAR-4): 17.2%
- inhibition of growth at 10 µM (IGROV-1): < 10%
- inhibition of growth at 10 µM (T47D): 41%
- inhibition of growth at 10 µM (Hs-578T): < 10%
- inhibition of growth at 10 µM (NCI-H522): 14.6%
- inhibition of growth at 10 µM (HT-29): < 10%
- inhibition of growth at 10 µM (MCF7): 10%
- inhibition of growth at 10 µM (MDA-MB-435): < 10%
- inhibition of growth at 10 µM (HCT-15): 25.3%
- inhibition of growth at 10 µM (MDA-MB-468): 15.2%
- inhibition of growth at 10 µM (HCT-116): 15.7%

SMILES: COc1ccc(-c2c3c(nc4ncnc(N)c24)C(C)CCC3)cc1 (configuration not stated)
- inhibition of growth at 10 µM (HOP-92): 20.4%
- inhibition of growth at 10 µM (NCI-H23): < 10%
- inhibition of growth at 10 µM [1]: 11.5%
- inhibition of growth at 10 µM (A549): < 10%
- inhibition of growth at 10 µM (NCI/ADR-RES): 16.3%
- inhibition of growth at 10 µM (SNB-75): 20.5%
- inhibition of growth at 10 µM (U-251): 18.5%
- inhibition of growth at 10 µM (SNB-19): 10%
- inhibition of growth at 10 µM (SF-295): < 10%
- inhibition of growth at 10 µM (DU-145): < 10%
- inhibition of growth at 10 µM (SF-268): < 10%
- inhibition of growth at 10 µM (PC-3): 15%
- inhibition of growth at 10 µM (UACC-62): 20.9%
- inhibition of growth at 10 µM (SK-MEL-2): < 10%
- inhibition of growth at 10 µM (SK-MEL-5): 10%
- inhibition of growth at 10 µM (M14): < 10%
- inhibition of growth at 10 µM (LOX IMVI): 13%
- inhibition of growth at 10 µM (UO-31): 10.4%
- inhibition of growth at 10 µM (CAKI-1): < 10%
- inhibition of growth at 10 µM (RXF 393): 20.3%
- inhibition of growth at 10 µM (ACHN): 10%
- inhibition of growth at 10 µM (SR): 17.3%
- inhibition of growth at 10 µM (A498): < 10%
- inhibition of growth at 10 µM (RPMI-8226): 25%
- inhibition of growth at 10 µM (MOLT-4): 14.3%
- inhibition of growth at 10 µM (K562): 23.4%
- inhibition of growth at 10 µM (HL-60(TB)): < 10%
- inhibition of growth at 10 µM (SK-OV-3): < 10%
- inhibition of growth at 10 µM (CCRF-CEM): 23%
- inhibition of growth at 10 µM (OVCAR-5): < 10%
- inhibition of growth at 10 µM (OVCAR-4): 12.6%
- inhibition of growth at 10 µM (IGROV-1): < 10%
- inhibition of growth at 10 µM (T47D): 47.7%
- inhibition of growth at 10 µM (Hs-578T): < 10%
- inhibition of growth at 10 µM (NCI-H522): < 10%
- inhibition of growth at 10 µM (HT-29): < 10%
- inhibition of growth at 10 µM (MCF7): < 10%
- inhibition of growth at 10 µM (MDA-MB-435): < 10%
- inhibition of growth at 10 µM (HCT-15): 20%
- inhibition of growth at 10 µM (MDA-MB-468): 11.3%
- inhibition of growth at 10 µM (HCT-116): 14.2%

— ChEMBL document CHEMBL2375313, “Synthesis, in vitro antitumor evaluation and DNA-binding study of novel tetrahydroquinolines and some derived tricyclic and tetracyclic ring systems” (Eur J Med Chem, 2013)
